From ChEMBL document CHEMBL3877292, “Synthesis and evaluation of novel hybrids β-carboline-4-thiazolidinones as potential antitumor and antiviral agents” (Eur J Med Chem, 2016)

Legend:
[1] = Antiproliferative activity against human OVCAR3 cells after 48 hrs by SRB assay; assay type: functional; conditions: OVCAR-3, 48 h
Method in brief: (§1)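 Cells grown in RPMI 1640 with 5% FBS, with penicillin/streptomycin in experimental cultures. Exposed in triplicate to 0.25, 2.5, 25 and 250 µg/mL in DMSO/RPMI for 48 h at 37 °C under 5% CO2. Plates were TCA-fixed before (T0) and after treatment, then stained with sulforhodamine B and read at 540 nm. GI50 was obtained by non-linear regression against untreated growth. Doxorubicin served as positive control.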

786-0 [2] = assay: Induction of apoptosis in human 786-0 cells assessed as necrotic cells at 25 uM after 15 hrs by Annexin V/7-AAD staining based flow cytometry; assay type: functional
Method in brief: (§2)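 786-0 cells seeded at 3×10^4 cells/mL and grown 24 h at 37 °C under 5% CO2. Exposed to 25 µM in DMSO/RPMI for 15, 18 or 24 h against DMSO vehicle. Results are mean ± standard error from three experiments in triplicate.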

786-0 [3] = assay: Induction of apoptosis in human 786-0 cells assessed as necrotic cells at 25 uM after 18 hrs by Annexin V/7-AAD staining based flow cytometry; assay type: functional; method in brief: as §2
786-0 [4] = assay: Induction of apoptosis in human 786-0 cells assessed as late apoptotic or necrotic cells at 25 uM after 15 hrs by 7-AAD staining based flow cytometry; assay type: functional; method in brief: as §2
786-0 [5] = assay: Induction of apoptosis in human 786-0 cells assessed as necrotic cells at 25 uM after 24 hrs by Annexin V/7-AAD staining based flow cytometry; assay type: functional; method in brief: as §2
786-0 [6] = assay: Induction of apoptosis in human 786-0 cells assessed as late apoptotic or necrotic cells at 25 uM after 24 hrs by 7-AAD staining based flow cytometry; assay type: functional; method in brief: as §2
[7] = Cell cycle arrest in human 786-0 cells assessed as accumulation at G2/M phase at 12.5 uM after 24 hrs by propidium iodide staining-based flow cytometry (Rvb=36.5+/-1.1%); assay type: functional
Method in brief: (§3)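 786-0 cells seeded at 3×10^4 cells/mL and grown 24 h, then serum-starved 24 h to synchronise. Treated in DMSO/RPMI for 24 h alongside DMSO vehicle and colchicine control. 1×10^5 cells in PBS were stained with propidium iodide for 20 min in the dark at room temperature, then analysed by flow cytometry. Results are mean ± standard error % cells from three experiments in triplicate; ANOVA/Tukey.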

[8] = Antiproliferative activity against human MCF7 cells after 48 hrs by SRB assay; assay type: functional; conditions: MCF7, 48 h; method in brief: as §1
[9] = Antiproliferative activity against human 786-0 cells after 48 hrs by SRB assay; assay type: functional; conditions: 786-0, 48 h; method in brief: as §1
[10] = Antiproliferative activity against human HT-29 cells after 48 hrs by SRB assay; assay type: functional; conditions: HT-29, 48 h; method in brief: as §1
Human alphaherpesvirus 1 = assay: Antiviral activity against Herpes simplex type I KOS; assay type: functional; conditions: Human alphaherpesvirus 1, KOS
[11] = Cytotoxicity against human 786-0 cells after 48 hrs by SRB assay; assay type: functional; conditions: 786-0, 48 h
Method in brief: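 Sulforhodamine B assay in RPMI 1640 with 5% FBS. Triplicate exposures to 0.25–250 µg/mL in DMSO/RPMI for 48 h at 37 °C under 5% CO2. T0 and treated plates were fixed with 50% TCA and absorbance read at 540 nm. Parameters: TGI is total growth inhibition; LC50 is the concentration killing 50% of cells. Doxorubicin served as control.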

786-0 [12] = assay: Induction of apoptosis in human 786-0 cells assessed as late apoptotic or necrotic cells at 25 uM after 18 hrs by 7-AAD staining based flow cytometry; assay type: functional; method in brief: as §2
[13] = Cell cycle arrest in human 786-0 cells assessed as accumulation at G1 phase at 12.5 uM after 24 hrs by propidium iodide staining-based flow cytometry (Rvb=47.1+/-1%); assay type: functional; method in brief: as §3
[14] = Antiproliferative activity against human NCI-H460 cells after 48 hrs by SRB assay; assay type: functional; conditions: NCI-H460, 48 h; method in brief: as §1
[15] = Cell cycle arrest in human 786-0 cells assessed as accumulation at S phase at 12.5 uM after 24 hrs by propidium iodide staining-based flow cytometry (Rvb=12.6+/-0.7%); assay type: functional; method in brief: as §3
[16] = Cell cycle arrest in human 786-0 cells assessed as accumulation at G1 phase at 6.25 uM after 24 hrs by propidium iodide staining-based flow cytometry (Rvb=47.1+/-1%); assay type: functional; method in brief: as §3
[17] = Cell cycle arrest in human 786-0 cells assessed as accumulation at S phase at 6.25 uM after 24 hrs by propidium iodide staining-based flow cytometry (Rvb=12.6+/-0.7%); assay type: functional; method in brief: as §3
[18] = Selectivity index, ratio of CC50 for Herpes simplex type I KOS infected African green monkey Vero cells to EC50 for Herpes simplex virus type 1 KOS; assay type: toxicity, cell-based; conditions: Herpes simplex virus type 1 KOS infected Vero cells, read-out: Ratio CC50/EC50
Method in brief: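 SI calculated as CC50/EC50. CC50 is the 50% cytotoxic concentration on Vero cells by sulforhodamine B, tested in triplicate from 0.1 to 1000 µg/mL. EC50 is the concentration protecting 50% of cells against HSV-1, with acyclovir as HSV-1 standard and drug-free cells as control.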

[19] = Antiproliferative activity against human NCI/ADR-RES cells after 48 hrs by SRB assay; assay type: functional; method in brief: as §1
[20] = Cytotoxicity against African green monkey Vero cells after 48 hrs by SRB assay; assay type: toxicity, cell-based; conditions: chlorocebus sabaeus
Method in brief: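 Vero (ATCC CCL81) cells grown in DMEM with 10% FBS and gentamicin at 37°C, 5% CO2. Cells exposed in triplicate to 1000, 500, 100, 10, 1 and 0.1 µg/mL, with untreated cells as control. Viability read by sulforhodamine B colorimetry. CC50 is the concentration giving 50% cytotoxicity.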

[21] = Cell cycle arrest in human 786-0 cells assessed as accumulation at sub-G1 phase at 6.25 uM after 24 hrs by propidium iodide staining-based flow cytometry (Rvb=3.7+/-0.9%); assay type: functional; method in brief: as §3
[22] = Cell cycle arrest in human 786-0 cells assessed as accumulation at G2/M phase at 6.25 uM after 24 hrs by propidium iodide staining-based flow cytometry (Rvb=36.5+/-1.1%); assay type: functional; method in brief: as §3
[23] = Cell cycle arrest in human 786-0 cells assessed as accumulation at sub-G1 phase at 12.5 uM after 24 hrs by propidium iodide staining-based flow cytometry (Rvb=3.7+/-0.9%); assay type: functional; method in brief: as §3
[24] = Cell cycle arrest in human 786-0 cells assessed as accumulation at G2/M phase at 1.25 uM after 24 hrs by propidium iodide staining-based flow cytometry (Rvb=36.5+/-1.1%); assay type: functional; method in brief: as §3
[25] = Cell cycle arrest in human 786-0 cells assessed as accumulation at S phase at 1.25 uM after 24 hrs by propidium iodide staining-based flow cytometry (Rvb=12.6+/-0.7%); assay type: functional; method in brief: as §3
[26] = Cell cycle arrest in human 786-0 cells assessed as accumulation at sub-G1 phase at 1.25 uM after 24 hrs by propidium iodide staining-based flow cytometry (Rvb=3.7+/-0.9%); assay type: functional; method in brief: as §3
[27] = Cell cycle arrest in human 786-0 cells assessed as accumulation at G1 phase at 1.25 uM after 24 hrs by propidium iodide staining-based flow cytometry (Rvb=47.1+/-1%); assay type: functional; method in brief: as §3

CN(C)c1ccc(-c2nc(C(=O)N/N=C3/NC(=O)CS3)cc3c2[nH]c2ccccc23)cc1
GI50 [1]: 1.27 µM | Activity (786-0 [2]): 3.6% | Activity (786-0 [3]): 34.4% | Activity (786-0 [4]): 3.9% | Activity (786-0 [5]): 38.7% | Activity (786-0 [6]): 36.6% | Activity [7]: 31.8% | GI50 [8]: 2.93 µM | GI50 [9]: 1.6 µM | GI50 [10]: 5.04 µM | EC50 (Human alphaherpesvirus 1): 96.8 µM | TGI [11]: 13 µM | CC50 ([11]; read-out: LC50 (the source's name)): 105 µM | Activity (786-0 [12]): 34.7% | Activity [13]: 40.5% | GI50 [14]: 1.44 µM | Activity [15]: 12.4% | Activity [16]: 48.7% | Activity [17]: 11.9% | selectivity ratio [18]: 18 | GI50 [19]: 0.48 µM | CC50 at 48 h [20]: 1740 µM | Activity [21]: 2.3% | Activity [22]: 37% | Activity [23]: 15.3%

COc1cc2c(c(OC)c1OC)-c1ccc(OC)c(=O)cc1[C@@H](NC(C)=O)CC2
Activity [24]: 61.7% | Activity [25]: 11% | Activity [26]: 9% | Activity [27]: 18.3%
